Measured values reported in ChEMBL document CHEMBL5154861, “Overcoming Paradoxical Kinase Priming by a Novel MNK1 Inhibitor” (J Med Chem, 2022).
Active and inactive are the calls of the source. The calls are words filed in the database; no cut-off is given here.

Columns and labels:
[1] = target: T1, MAP kinase-interacting serine/threonine-protein kinase 2 (Homo sapiens, UniProt Q9HBH9); assay: Inhibition of human recombinant full length GST-tagged MNK2 expressed in insect cells assessed as residual activity at 10 uM using S6 peptide as substrate in presence of [gamma-33P]-ATP incubated for 60 mins by radiometric scintillation counting method relative to control
Outline: (§1)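 Radiometric 33PanQinase assay at 10 μM compound (final 1% DMSO). The buffer was 70 mM HEPES-NaOH pH 7.5 with 3 mM MgCl2, 3 mM MnCl2, 3 μM orthovanadate, 1.2 mM DTT and 50 μg/mL PEG20000. […] Reactions ran 60 min at 30 °C, were stopped with 2% H3PO4 and read by scintillation. Residual activity was calculated against high/low controls.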
Target sequence in this assay (Q9HBH9 whole entry, looked up): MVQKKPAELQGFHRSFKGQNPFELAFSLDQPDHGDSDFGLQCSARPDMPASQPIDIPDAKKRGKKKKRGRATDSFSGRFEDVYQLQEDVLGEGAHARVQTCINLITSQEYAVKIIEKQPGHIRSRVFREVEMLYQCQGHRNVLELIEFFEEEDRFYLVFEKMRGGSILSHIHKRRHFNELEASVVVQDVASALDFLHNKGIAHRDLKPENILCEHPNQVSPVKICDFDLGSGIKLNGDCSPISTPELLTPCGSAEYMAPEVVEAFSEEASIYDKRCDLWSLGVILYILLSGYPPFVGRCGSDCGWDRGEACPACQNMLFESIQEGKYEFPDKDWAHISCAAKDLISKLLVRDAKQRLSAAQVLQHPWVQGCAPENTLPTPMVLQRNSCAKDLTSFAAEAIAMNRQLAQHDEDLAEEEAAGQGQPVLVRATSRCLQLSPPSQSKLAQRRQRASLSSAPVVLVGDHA

[2] = target: T2, MAP kinase-interacting serine/threonine-protein kinase 1 (Homo sapiens, UniProt Q9BUB5); assay: Inhibition of human recombinant full length GST-tagged MNK1 expressed in baculovirus expression system assessed as residual activity at 10 uM using S6 peptide as substrate in presence of [gamma-33P]-ATP incubated for 60 mins by radiometric scintillation counting method relative to control; outline: as §1
Target sequence in this assay (Q9BUB5 whole entry, looked up): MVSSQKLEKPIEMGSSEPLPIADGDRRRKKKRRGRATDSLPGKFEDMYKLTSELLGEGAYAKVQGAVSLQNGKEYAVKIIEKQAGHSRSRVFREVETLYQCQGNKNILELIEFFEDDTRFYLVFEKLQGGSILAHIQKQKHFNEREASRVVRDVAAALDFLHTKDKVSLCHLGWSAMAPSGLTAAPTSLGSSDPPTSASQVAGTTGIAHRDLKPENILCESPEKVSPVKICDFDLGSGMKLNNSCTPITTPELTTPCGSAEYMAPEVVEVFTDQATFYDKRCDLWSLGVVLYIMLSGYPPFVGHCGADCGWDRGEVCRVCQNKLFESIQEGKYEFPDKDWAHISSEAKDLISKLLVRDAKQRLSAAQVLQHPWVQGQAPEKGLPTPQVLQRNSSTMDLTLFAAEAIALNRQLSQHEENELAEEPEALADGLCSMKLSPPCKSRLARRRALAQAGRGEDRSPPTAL

[3] = target: T2, MAP kinase-interacting serine/threonine-protein kinase 1; assay: Activation of MNK1 in human MDA-MB-231 cells assessed as increase in MNK1 phosphorylation at T209/T214 residues at 1.6 to 100 uM incubated for 24 hrs by Western blot analysis; type: cell-based; conditions: filed as activator, dose 1.6-100 µM
Outline: (§2)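 MDA-MB-231 cells, grown in DMEM with 10% heat-inactivated FBS and pen/strep at 37 °C and 5% CO2, were seeded at 6000 cells/cm2 24 h before a 24 h inhibitor exposure. DMSO was kept below 0.5% as the vehicle control. Total lysates (RIPA-type buffer with phosphatase/protease inhibitors, 20–25 μg) were immunoblotted with phospho- and total antibodies at 1:1000, using ECL detection.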
Target sequence in this assay (Q9BUB5 whole entry, looked up): as above

[4] = test system: HEK293; assay: Potentiation of MNK1/eIF4E interaction in HEK293 cells assessed as increase in MNK1 phosphorylation at T209/T214 residues at 100 nM preincubated for 24 hrs followed by UV irradiation and recovery for 40 mins by immunoprecipitation based Western blot assay; type: cell-based; conditions: Homo sapiens, filed as activator, in the assay text read “MNK1/eIF4G interaction” for “MNK1/eIF4E interaction”
Outline: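 HEK-293 cells were exposed to DMSO or inhibitor (100 nM) for 24 h, irradiated with UV at 60 J/m2 and recovered for 40 min at 37 °C. Endogenous eIF4G was immunoprecipitated from about 2 mg of precleared NP-40 lysate on protein A beads overnight at 4 °C. The IP and input were immunoblotted for MNK1 and p-MNK1.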

[5] = target: T2, MAP kinase-interacting serine/threonine-protein kinase 1; assay: Activation of MNK1 in human MDA-MB-231 cells assessed as increase in ERK expression at 25 to 100 uM incubated for 24 hrs by Western blot analysis; type: cell-based; conditions: filed as activator, dose 25-100 µM; outline: as §2
Target sequence in this assay (Q9BUB5 whole entry, looked up): as above

[6] = target: T2, MAP kinase-interacting serine/threonine-protein kinase 1; assay: Inhibition of human recombinant full length GST-tagged MNK1 expressed in baculovirus expression system using S6 peptide as substrate in presence of [gamma-33P]-ATP incubated for 60 mins by radiometric scintillation counting method
Outline: (§3)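 Ten compound concentrations from 5 × 10–5 to 1.5 × 10–9 M were tested, and residual activity was calculated from cpm relative to high and low controls.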
Target sequence in this assay (Q9BUB5 whole entry): as the sequence (Q9BUB5 whole entry, looked up) above

[7] = target: T3, MAP kinase-interacting serine/threonine-protein kinase 1/2 (Homo sapiens) (UniProt Q9HBH9+Q9BUB5); assay: Inhibition of MNK1/MNK2 in human MDA-MB-231 cells assessed as reduction in eIF4E phosphorylation incubated for 24 hrs by Western blot analysis; type: cell-based; conditions: dose 0.3-10 µM, DDE = dose-dependent effect; outline: as §2
[8] = organism: Homo sapiens; assay: Selectivity ratio of IC50 for inhibition of human recombinant full length GST-tagged MNK2 to IC50 for inhibition of human recombinant full length GST-tagged MNK1; outline: as §3
[9] = target: T1, MAP kinase-interacting serine/threonine-protein kinase 2; assay: Inhibition of human recombinant full length GST-tagged MNK2 expressed in insect cells using S6 peptide as substrate in presence of [gamma-33P]-ATP incubated for 60 mins by radiometric scintillation counting method; outline: as §3
Target sequence in this assay (Q9HBH9 whole entry): as the sequence (Q9HBH9 whole entry, looked up) above

[10] = target: T3, MAP kinase-interacting serine/threonine-protein kinase 1/2 (Homo sapiens); assay: Inhibition of MNK1/MNK2 in human MDA-MB-468 cells assessed as inhibition of eIF4E phosphorylation incubated for 24 hrs by Western blot analysis; type: cell-based; conditions: dose 0.3-10 µM, DDE = dose-dependent effect
[11] = test system: MDA-MB-231; assay: Growth inhibition of human MDA-MB-231 cells measured after 72 hrs by crystal violet staining based assay; type: functional
Outline: (§4)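 Cells were seeded at 6000 cells/cm2, and 24 h later were treated with a range of concentrations (DMSO below 0.5%) for 72 h. They were fixed with 4% formaldehyde for 30 min and stained with 0.5% crystal violet for 15 min. Dye was eluted in 15% acetic acid and read as OD at 595 nm. Results are from three independent experiments, reported as SD; GI50 values were derived from the curves.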

[12] = test system: MDA-MB-231; assay: Cytotoxicity against human MDA-MB-231 cells assessed as reduction in cell viability at 20 uM measured after 72 hrs by crystal violet staining based assay relative to control; type: functional; outline: as §4
[13] = test system: IMR-90; assay: Cytotoxicity against human IMR-90 cells assessed as increase in dead cells at 2.5 to 40 uM by Hoechst/propidium iodide staining based microscopic analysis; type: toxicity, cell-based; conditions: imr-90, 40 µM, dose 2.5-40 µM
Outline: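 Cells were grown and treated for 72 h as in the crystal violet assay, with cisplatin and DMSO as controls. Before fixation, PI (2.5 μM) and Hoechst (0.05 mg/mL) were added to the medium for 30 min. At least 100 cells per condition were counted microscopically, and PI-positive cells were scored as a percentage of Hoechst-positive cells. Three independent experiments were done.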

[14] = target: T3, MAP kinase-interacting serine/threonine-protein kinase 1/2 (Homo sapiens); assay: Inhibition of MNK1/MNK2 in human IMR-90 cells assessed as inhibition of eIF4E phosphorylation incubated for 24 hrs by Western blot analysis; type: cell-based; conditions: dose 0.3-10 µM, DDE = dose-dependent effect
[15] = target: Eukaryotic translation initiation factor 4E (Homo sapiens) (UniProt P06730); assay: Inhibition of eIF4E phosphorylation in human MDA-MB-231 cells at 5 to 20 uM pretreated for 3 hrs followed by UV irradiation and recovery for 40 mins with compound by Western blot analysis; type: cell-based; conditions: dose 5-20 µM, time 220.0 min
Chain of Eukaryotic translation initiation factor 4E (Homo sapiens) (P06730 whole entry): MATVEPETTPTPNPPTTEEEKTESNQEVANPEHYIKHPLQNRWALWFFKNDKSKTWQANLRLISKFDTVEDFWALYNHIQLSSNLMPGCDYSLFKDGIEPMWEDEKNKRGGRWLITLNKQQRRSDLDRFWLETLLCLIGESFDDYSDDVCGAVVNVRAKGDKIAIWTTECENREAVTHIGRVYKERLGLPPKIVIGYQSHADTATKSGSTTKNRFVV
Outline: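 MDA-MB-231 cells were pretreated with inhibitor for 3 h and then UV-irradiated. They recovered for 40 min at 37 °C with the inhibitor still present. Total lysates were immunoblotted for phospho-eIF4E and pathway markers (p-MNK1, p-p38, p-HSP27, p-ERK, p-p90RSK).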

[16] = test system: MCF7; assay: Growth inhibition of human MCF7 cells measured after 72 hrs by crystal violet staining based assay; type: functional; outline: as §4
[17] = test system: IMR-90; assay: Cytotoxicity against human IMR-90 cells assessed as reduction in cell viability measured after 72 hrs by crystal violet staining based assay; type: functional; outline: as §4
[18] = target: T2, MAP kinase-interacting serine/threonine-protein kinase 1; assay: Inhibition of MNK1 in human MDA-MB-231 cells assessed as inhibition of eIF4E phosphorylation at 10 uM by Western blot analysis; type: cell-based; conditions: time 0.5-72 hrs, TDE = time-dependent effect
Outline: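 MDA-MB-231 cells were exposed to 10 μM inhibitor for various times. Phospho-eIF4E (Ser209) versus total eIF4E was then assessed by immunoblot of total lysates (20–25 μg protein), with ECL detection.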
Target sequence in this assay (Q9BUB5 whole entry, looked up): as the sequence (Q9BUB5 whole entry, looked up) above

[19] = test system: MDA-MB-231; assay: Cytotoxicity against human MDA-MB-231 cells assessed as reduction in cell viability measured after 72 hrs by crystal violet staining based assay; type: functional; conditions: dose 2.5-40 µM, DDE = dose-dependent effect; outline: as §4
[20] = target: T3, MAP kinase-interacting serine/threonine-protein kinase 1/2 (Homo sapiens); assay: Inhibition of MNK1/MNK2 in human MDA-MB-231 cells assessed as inhibition of eIF4E phosphorylation at 20 uM incubated for 24 hrs by Western blot analysis; type: cell-based; outline: as §2
[21] = target: T3, MAP kinase-interacting serine/threonine-protein kinase 1/2 (Homo sapiens); assay: Inhibition of MNK1/MNK2 in human MCF7 cells assessed as inhibition of eIF4E phosphorylation incubated for 24 hrs by Western blot analysis; type: cell-based; conditions: dose 0.3-10 µM, DDE = dose-dependent effect
[22] = test system: IMR-90; assay: Cytotoxicity against human IMR-90 cells assessed as reduction in cell viability at 20 uM measured after 72 hrs by crystal violet staining based assay; type: toxicity; conditions: imr-90, 72 h; outline: as §4
[23] = test system: MDA-MB-468; assay: Growth inhibition of human MDA-MB-468 cells measured after 72 hrs by crystal violet staining based assay; type: functional; outline: as §4

Row | Compound | Activity [1] | Activity [2] | further results
1 | COc1ccc(-c2cc(-c3ccccc3OC)nc3[nH]nc(N)c23)cc1 | 109% | 63% | –
2 | COc1ccc(-c2cc(-c3cccc(OC)c3)nc3[nH]nc(N)c23)cc1 | 92% | 41% | –
3 | COc1ccc(-c2cc(-c3ccc(C)cc3)c3c(N)n[nH]c3n2)cc1 | 82% | 45% | –
4 | Cc1cc(Nc2cc(N)ncn2)c(=O)n2c1C(=O)NC21CCCCC1 | – | – | Activity [3]: Active; Activity [4]: Active; Activity [5]: Active
5 | COc1ccc(-c2cc(-c3ccc(OC)cc3)c3c(N)n[nH]c3n2)cc1 | 101% | 60% | –
6 | Nc1n[nH]c2nc(-c3ccccc3)cc(-c3ccccc3)c12 | 52% | 14% | inhibition [10]: Dde; GI50 [11]: 15.1 µM; Activity [12]: 60%; Activity [13]: Non-Toxic; inhibition [14]: Dde; inhibition [15]: Active; GI50 [16]: 8.46 µM; GI50 [17]: > 40 µM; inhibition [18]: Tde; inhibition [7]: Dde; Activity [19]: Dde; inhibition [20]: Active; inhibition [21]: Dde; Activity [22]: Non-Toxic; GI50 [23]: 14.5 µM
7 | Nc1n[nH]c2nc(-c3ccccc3)cc(-c3ccc(F)cc3)c12 | 62% | 31% | IC50 [6]: 1.3 µM; inhibition [7]: Dde; Ratio IC50 [8]: 4; IC50 [9]: 4.1 µM
8 | COc1ccccc1-c1cc(-c2ccc(C)cc2)c2c(N)n[nH]c2n1 | 123% | 61% | –

More lines, main results first:

Row | Activity [1] | Activity [2] | Compound | further results
9 | 95% | 106% | Cn1nc(N)c2cccnc21 | –
10 | 74% | 25% | COc1ccc(-c2cc(-c3ccccc3)nc3[nH]nc(N)c23)cc1 | –
11 | 102% | 95% | Nc1n[nH]c2ncccc12 | –
12 | 99% | 97% | Nc1c2cc(-c3c(Cl)cccc3Cl)c(Cl)nc2nn1-c1ccccc1 | –
13 | 102% | 103% | Nc1c2c(-c3ccccc3)c(Cl)c(Cl)nc2nn1-c1ccccc1 | –
14 | 74% | 38% | COc1cccc(-c2cc(-c3ccccc3)c3c(N)n[nH]c3n2)c1 | IC50 [6]: 4.2 µM; inhibition [7]: Dde; Ratio IC50 [8]: 4; IC50 [9]: 22 µM
15 | 117% | 80% | Cn1nc(N)c2c(-c3ccccc3)cc(-c3ccccc3)nc21 | –
16 | 154% | 94% | COc1ccc(-c2cc(-c3ccc(OC)cc3)c3c(N)nn(C)c3n2)cc1 | –
17 | 82% | 51% | COc1cccc(-c2cc(-c3ccc(F)cc3)c3c(N)n[nH]c3n2)c1 | –
18 | 145% | 102% | COc1ccc(-c2cc(-c3ccccc3)nc3c2c(N)nn3C)cc1 | –
